What was measured:
[1] = molecular target: GABA-A receptor; anion channel; assay: (§1) In vitro inhibition of [35S]TBPS binding to Gamma-aminobutyric acid A receptor in rat brain cortical membranes in the presence of 5 uM GABA (low affinity); type: cell membranes, Membrane
How it was run: (§2)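 Rat cortical P2 membranes washed in 200 mM NaCl/50 mM Na-K phosphate pH 7.4, incubated 90 min at room temperature with 2 nM [35S]TBPS, 5 µM GABA and test drug in DMSO (final 0.5%). Nonspecific binding defined with 2 µM unlabeled TBPS. Filtration, scintillation counting. Fits to one- or two-component, full or partial inhibition models chosen by F-test; IC50 and Imax as mean ± SEM of individual experiments.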

[2] = molecular target: GABA-A receptor; anion channel; assay: In vitro inhibition of [35S]TBPS binding to Gamma-aminobutyric acid A receptor in rat brain cortical membranes in the presence of 5 uM GABA (high affinity); type: cell membranes, Membrane; how it was run: as §2
Mus musculus [3] = assay: Percent of animals (n=8) not exhibiting PTZ-induced ( Pentylentetrazol protection) seizures 10 min following a 10 mg/kg ip dose of steroid.; type: functional; conditions: route intraperitoneal
How it was run: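 Male NSA mice (15-20 g), n = 8. […] Mice watched 30 min for clonic seizure (forelimb clonus ≥3 s). Read-out is the percent of mice protected.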

Rattus norvegicus [4] = species: Rattus norvegicus; assay: The maximum inhibitory potency was calculated by fitting [35S]TBPS inhibition data to a sigmoid function (rat brain cortical P2 membranes) (high affinity); type: functional
How it was run: (§3)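 Rat cortical P2 membranes, washed in 200 mM NaCl/50 mM Na-K phosphate pH 7.4, incubated 90 min at room temperature with 2 nM [35S]TBPS, 5 µM GABA and test drug in DMSO (final 0.5%). Nonspecific binding taken with 2 µM unlabeled TBPS. Filtration, then scintillation counting. Partial vs full and one- vs two-component models chosen by F-test. IC50 and Imax come from individual experiments, given as mean ± SEM of 3–4.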

Rattus norvegicus [5] = species: Rattus norvegicus; assay: (§4) The maximum inhibitory potency was calculated by fitting [35S]TBPS inhibition data to a sigmoid function (rat brain cortical P2 membranes) (low affinity); type: functional; how it was run: as §3
[6] = molecular target: GABA-A receptor; anion channel; assay: In vitro inhibition of [35S]TBPS binding to gamma-aminobutyric-acid A receptor in rat brain cortical membranes in the presence of 5 uM GABA.; type: cell membranes, Membrane
How it was run: as §3, with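 “F-test.” for “F-test. IC50 and Imax come from individual experiments, given as mean ± SEM of 3–4.”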

Mus musculus [7] = assay: Anticonvulsant potency that produces blockade of MES-induced seizures when administered intraperitoneally; type: functional; conditions: ip
How it was run: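 Male NSA mice given steroid ip in 50% HP-β-CD 30 min before corneal electroshock (50 mA, 60 pulses/s, 0.8 ms pulses, 1 s). End-point is tonic hindlimb extension >90° within 30 s. Quantal dose-response; ED50 reported with 95% CI.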

Mus musculus [8] = assay: Anticonvulsant potency that produces blockade of PTZ-induced seizures when administered intraperitoneally; type: functional; conditions: ip
How it was run: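 Male NSA mice given steroid ip in 50% HP-β-CD 30 min before PTZ 85 mg/kg sc. Mice watched 30 min for forelimb clonus ≥3 s. Quantal dose-response; ED50 reported with 95% confidence interval.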

Rattus norvegicus [9] = species: Rattus norvegicus; assay: (§5) The maximum inhibitory potency was calculated by fitting [35S]TBPS inhibition data to a sigmoid function (rat brain cortical P2 membranes); type: functional; how it was run: as §2
[10] = Toxic dose that produces increase in hanging-wire failure; type: toxicity; conditions: mouse
How it was run: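 Male NSA mice, 15–20 g, given steroid ip in 50% HP-β-CD 30 min before testing. Hanging wire of 2 mm diameter, 25 cm above padding. A pass means both hindpaws reach the wire within 5 s. Quantal scoring; TD50 with 95% confidence interval.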

[11] = molecular target: T1, GABA-A receptor; alpha-1/beta-2/gamma-2 (Homo sapiens, UniProt P14867+P18507+P47870); assay: Steroid potentiation of 5% GABA responses in Xenopus oocytes expressing human alpha-1-beta-2-gamma-2L subunits of GABA-A receptor; type: functional, cell-based, Oocyte
T1 sequence (P14867 whole entry): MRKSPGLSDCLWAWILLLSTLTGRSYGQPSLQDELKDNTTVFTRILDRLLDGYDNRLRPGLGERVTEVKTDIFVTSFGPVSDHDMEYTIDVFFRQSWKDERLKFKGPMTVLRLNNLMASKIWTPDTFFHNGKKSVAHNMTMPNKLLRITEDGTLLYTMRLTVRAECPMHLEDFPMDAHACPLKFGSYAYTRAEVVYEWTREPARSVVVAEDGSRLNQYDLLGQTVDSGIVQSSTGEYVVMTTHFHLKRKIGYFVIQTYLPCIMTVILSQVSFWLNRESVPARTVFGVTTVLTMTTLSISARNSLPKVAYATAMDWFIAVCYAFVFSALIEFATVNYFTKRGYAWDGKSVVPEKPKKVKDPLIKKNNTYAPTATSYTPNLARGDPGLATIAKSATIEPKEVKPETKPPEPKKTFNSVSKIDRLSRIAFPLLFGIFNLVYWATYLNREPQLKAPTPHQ
T1 sequence (P47870 whole entry): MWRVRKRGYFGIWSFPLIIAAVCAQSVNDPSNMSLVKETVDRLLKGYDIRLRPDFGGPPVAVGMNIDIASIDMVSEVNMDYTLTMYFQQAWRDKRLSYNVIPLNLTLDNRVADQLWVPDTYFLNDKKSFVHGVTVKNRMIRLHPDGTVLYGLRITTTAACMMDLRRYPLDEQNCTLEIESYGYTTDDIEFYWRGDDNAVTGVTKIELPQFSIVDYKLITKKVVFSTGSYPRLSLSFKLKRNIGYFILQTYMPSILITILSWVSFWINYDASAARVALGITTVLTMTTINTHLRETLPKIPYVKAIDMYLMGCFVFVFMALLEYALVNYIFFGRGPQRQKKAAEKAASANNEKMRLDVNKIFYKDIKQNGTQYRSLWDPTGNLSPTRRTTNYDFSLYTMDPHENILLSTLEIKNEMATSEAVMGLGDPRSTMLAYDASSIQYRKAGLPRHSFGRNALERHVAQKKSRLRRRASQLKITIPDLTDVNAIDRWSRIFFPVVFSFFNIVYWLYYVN
T1 sequence (P18507 whole entry): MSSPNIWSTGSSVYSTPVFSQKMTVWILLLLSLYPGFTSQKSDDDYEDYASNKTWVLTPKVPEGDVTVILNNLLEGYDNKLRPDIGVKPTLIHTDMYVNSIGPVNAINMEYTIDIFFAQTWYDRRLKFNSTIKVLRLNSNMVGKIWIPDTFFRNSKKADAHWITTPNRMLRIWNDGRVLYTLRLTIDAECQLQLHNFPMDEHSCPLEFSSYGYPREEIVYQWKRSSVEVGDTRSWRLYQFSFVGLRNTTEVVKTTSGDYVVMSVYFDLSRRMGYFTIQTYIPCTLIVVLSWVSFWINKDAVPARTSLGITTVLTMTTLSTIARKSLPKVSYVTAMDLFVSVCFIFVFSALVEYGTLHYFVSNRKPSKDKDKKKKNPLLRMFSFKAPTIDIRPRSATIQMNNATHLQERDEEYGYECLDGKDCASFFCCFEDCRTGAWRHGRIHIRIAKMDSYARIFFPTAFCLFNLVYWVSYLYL
How it was run: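 Xenopus oocytes injected with α1, β2, γ2L cRNAs (~1 ng each). Two-electrode voltage clamp at -70 mV in frog Ringer's, pH 7.4. GABA set to give about 5% of the maximal (1 mM GABA) current. Steroid stocks in DMSO diluted into Ringer's, DMSO 0.3%. Modulation is potentiation plus any direct steroid current, fitted to a four-parameter logistic. Mean ± SEM.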

[12] = molecular target: GABA-A receptor; alpha-1/beta-2/gamma-2 (Homo sapiens) (UniProt P14867+P47870+P18507); assay: Efficacy as fractional response (FR) relative to GABA maximum current elicited in the Xenopus oocytes; type: functional, cell-based; conditions: Oocyte
How it was run: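 Xenopus oocytes expressing α1β2γ2L GABAA receptors (~1 ng each cRNA), two-electrode voltage clamp at -70 mV in frog Ringer's pH 7.4. GABA set to give ~5% of maximal current (1 mM GABA). Steroid co-applied with 0.3% DMSO. Response taken as potentiation plus any direct current, expressed as a fraction of GABA maximum, fit to a four-parameter logistic.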

[13] = Slope value was determined
[14] = molecular target: GABA-A receptor; anion channel; assay: In vitro inhibition of [35S]TBPS binding to Gamma-aminobutyric acid A (GABA-A) receptor of rat brain cortical membranes in the presence of 5 uM GABA(high affinity); type: cell membranes, Membrane; how it was run: as §3
[15] = molecular target: T2, Gamma-aminobutyric acid receptor subunit gamma-1 (Rattus norvegicus, UniProt P23574); assay: In vitro inhibition of [35S]-TBPS binding to Gamma-aminobutyric acid A receptor in rat brain cortical membranes in the presence of 5 uM GABA (low affinity); type: functional, cell membranes, Membrane; how it was run: as §3
[16] = molecular target: GABA-A receptor; anion channel; assay: as §1; type: cell membranes, Membrane; how it was run: as §3; remark: listed apart in the source
[17] = molecular target: T2, Gamma-aminobutyric acid receptor subunit gamma-1; assay: In vitro for inhibition of [35S]TBPS binding in rat brain cortical membranes in the presence of 5 uM GABA in two-component inhibition curve; type: functional, cell membranes, Membrane; how it was run: as §3
Rattus norvegicus [18] = species: Rattus norvegicus; assay: as §5; type: functional; how it was run: as §3; remark: listed apart in the source
[19] = The slope value for efficacy and response
How it was run: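 Oocytes expressing α1β2γ2L GABAA receptors under two-electrode voltage clamp in frog Ringer's pH 7.4. GABA or steroid concentration-response data fitted to a four-parameter logistic equation to derive slope. Mean ± SEM.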

Rattus norvegicus [20] = species: Rattus norvegicus; assay: as §4; type: functional; how it was run: as §2; remark: listed apart in the source

T2 sequence (P23574 whole entry): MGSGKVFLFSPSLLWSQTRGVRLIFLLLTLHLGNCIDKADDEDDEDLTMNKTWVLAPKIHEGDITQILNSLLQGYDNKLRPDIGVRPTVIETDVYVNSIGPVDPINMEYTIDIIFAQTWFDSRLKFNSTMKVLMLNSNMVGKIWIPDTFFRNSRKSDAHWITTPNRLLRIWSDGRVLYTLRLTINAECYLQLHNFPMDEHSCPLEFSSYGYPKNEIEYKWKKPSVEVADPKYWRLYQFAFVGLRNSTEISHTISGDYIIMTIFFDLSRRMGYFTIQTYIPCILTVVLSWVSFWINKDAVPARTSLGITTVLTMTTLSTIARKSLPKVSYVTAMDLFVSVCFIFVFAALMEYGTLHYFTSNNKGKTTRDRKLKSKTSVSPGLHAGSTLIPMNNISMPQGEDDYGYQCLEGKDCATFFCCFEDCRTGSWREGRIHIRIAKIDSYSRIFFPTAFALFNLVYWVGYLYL

Row | Structure (SMILES) | IC50 [1] [nM] | IC50 [2] [nM] | PTZ protection (Mus musculus [3]) [%] | Imax (Rattus norvegicus [4]) [%] | Imax (Rattus norvegicus [5]) [%] | IC50 [6] [nM] | ED50 (Mus musculus [7]) [mg/kg] | ED50 (Mus musculus [8]) [mg/kg] | Imax (Rattus norvegicus [9]) [%] | TD50 [10] [mg/kg] | EC50 [11] [nM] | Efficacy [12] | Slope [13] | IC50 [14] [nM] | IC50 [15] [nM] | IC50 [16] [nM] | IC50 [17] [nM] | Imax (Rattus norvegicus [18]) [%] | Slope [19] | Imax (Rattus norvegicus [20]) [%]
1 | CC(=O)c1cccc(C#C[C@@]2(O)CC[C@@]3(C)[C@H](CC[C@@H]4[C@@H]3CC[C@]3(C)[C@@H](C(C)=O)CC[C@@H]43)C2)c1 | 1500 | 45 | 0 | 34 | 65 |  |  |  |  |  |  |  |  |  |  |  |  |  |  | 
2 | CC(=O)c1ccc(C#C[C@@]2(O)CC[C@@]3(C)[C@H](CC[C@@H]4[C@@H]3CC[C@]3(C)[C@@H](C(C)=O)CC[C@@H]43)C2)cc1 |  |  | 75 |  |  | 10 | 7.4 | 8.2 | 106 | 10 | 6.6 | 0.94 | 1.2 |  |  |  |  |  |  | 
3 | CC(=O)c1ccc(C#C[C@@]2(O)CC[C@H]3[C@H](CC[C@@H]4[C@@H]3CC[C@]3(C)[C@@H](C(C)=O)CC[C@@H]43)C2)cc1 |  |  | 100 |  |  |  | 9.2 | 2.8 | 97 | 13.2 | 8.2 | 0.91 | 1.4 |  |  |  |  |  |  | 
4 | CC(=O)[C@H]1CC[C@H]2[C@@H]3CC[C@@H]4C[C@@](O)(C#Cc5ccccc5O)CC[C@]4(C)[C@H]3CC[C@]12C |  |  | 0 | 30 | 57 |  |  |  |  |  | 340 | 0.51 | 1.6 | 82 | 5100 |  |  |  |  | 
5 | CC(=O)[C@H]1CC[C@H]2[C@@H]3CC[C@@H]4C[C@@](O)(C#Cc5ccc(C=O)cc5)CC[C@]4(C)[C@H]3CC[C@]12C |  |  | 0 | 44 | 54 |  |  |  |  |  | 31 | 0.88 |  | 67 |  | 1600 | 1600 | 54 | 1.3 | 
6 | CC(=O)[C@H]1CC[C@H]2[C@@H]3CC[C@@H]4C[C@@](O)(C#Cc5ccc(N)cc5)CC[C@]4(C)[C@H]3CC[C@]12C | 11800 | 96 | 13 | 17 |  |  |  |  |  |  | > 1000 |  |  |  |  |  |  |  |  | 84

From ChEMBL document CHEMBL1130204, “3 alpha-Hydroxy-3 beta-(phenylethynyl)-5 beta-pregnan-20-ones: synthesis and pharmacological activity of neuroactive steroids with high affinity for GABAA receptors” (J Med Chem, 1997)
